ChEMBL document CHEMBL1124864, “Synthesis and biological evaluation of new antimuscarinic compounds with amidine basic centers. A useful bioisosteric replacement of classical cationic heads” (J Med Chem, 1990)

Tests used:
[1] = target: T1, Muscarinic acetylcholine receptor M2 (Rattus norvegicus, UniProt P10980); assay: In vitro receptor binding against Muscarinic acetylcholine receptor M2 in rat heart was determined using [3H]NMS
T1 sequence (P10980 whole entry): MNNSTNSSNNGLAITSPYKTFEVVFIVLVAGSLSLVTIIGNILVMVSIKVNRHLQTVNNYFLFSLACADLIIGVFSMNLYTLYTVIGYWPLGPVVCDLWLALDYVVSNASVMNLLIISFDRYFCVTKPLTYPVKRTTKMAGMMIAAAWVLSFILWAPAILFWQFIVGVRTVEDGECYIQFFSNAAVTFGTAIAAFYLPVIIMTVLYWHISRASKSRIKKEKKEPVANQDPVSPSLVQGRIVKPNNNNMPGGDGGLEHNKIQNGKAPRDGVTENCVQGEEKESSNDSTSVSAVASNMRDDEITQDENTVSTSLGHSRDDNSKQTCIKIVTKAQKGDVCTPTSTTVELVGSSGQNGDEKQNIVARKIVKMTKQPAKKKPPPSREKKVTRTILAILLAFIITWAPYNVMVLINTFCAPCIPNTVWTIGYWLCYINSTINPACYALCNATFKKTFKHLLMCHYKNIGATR

Rattus norvegicus [2] = assay: […] activity against carbachol-induced colonic spasms in rat (iv); assay type: functional
Method in brief: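 Compounds given iv 2 min before each spasmogen dose. Percent inhibition of pretreatment contractions; ED50 with 95% confidence limits from linear regression of log dose-response curves.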

Rattus norvegicus [3] = assay: In vivo activity against oxotremorine induced salivation in rat (iv)
Rattus norvegicus [4] = assay: In vivo activity against oxotremorine induced tremors in rat (iv)
Cavia porcellus [5] = organism: Cavia porcellus; assay: In vitro functional studies in guinea pig ileum
[6] = target: T2, Muscarinic acetylcholine receptor M1 (Rattus norvegicus, UniProt P08482); assay: In vitro receptor binding against Muscarinic acetylcholine receptor M1 in rat cerebral cortex was determined using [3H]pirenzepine; assay type: tissue-based
T2 sequence (P08482 whole entry): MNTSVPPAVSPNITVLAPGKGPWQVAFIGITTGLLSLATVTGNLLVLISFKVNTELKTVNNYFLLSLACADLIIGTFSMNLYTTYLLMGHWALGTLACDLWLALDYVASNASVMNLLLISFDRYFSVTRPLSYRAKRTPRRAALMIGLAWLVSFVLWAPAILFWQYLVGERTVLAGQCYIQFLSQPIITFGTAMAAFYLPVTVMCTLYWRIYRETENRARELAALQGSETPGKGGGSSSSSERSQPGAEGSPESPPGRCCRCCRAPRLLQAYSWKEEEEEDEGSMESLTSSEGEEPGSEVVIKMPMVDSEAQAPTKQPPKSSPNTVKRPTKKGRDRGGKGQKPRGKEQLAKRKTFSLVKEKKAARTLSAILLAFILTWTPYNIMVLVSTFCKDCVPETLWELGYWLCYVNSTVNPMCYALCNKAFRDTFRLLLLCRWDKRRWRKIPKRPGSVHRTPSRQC
Method in brief: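 Rat cortex, heart or submandibular gland homogenates in Na+-Mg2+-HEPES pH 7.4, incubated 45 min at 30 °C with radioligand plus varying cold ligand. Separated by centrifugation, pellets washed and counted, in triplicate. KD from IC50 by nonlinear regression with Cheng–Prusoff correction; Hill slopes by linear regression.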

[7] = target: Muscarinic acetylcholine receptor M3 (Rattus norvegicus, UniProt P08483); assay: In vitro receptor binding against Muscarinic acetylcholine receptor M3 in rat submandibular gland was determined using [3H]NMS
Muscarinic acetylcholine receptor M3, sequence (P08483 whole entry): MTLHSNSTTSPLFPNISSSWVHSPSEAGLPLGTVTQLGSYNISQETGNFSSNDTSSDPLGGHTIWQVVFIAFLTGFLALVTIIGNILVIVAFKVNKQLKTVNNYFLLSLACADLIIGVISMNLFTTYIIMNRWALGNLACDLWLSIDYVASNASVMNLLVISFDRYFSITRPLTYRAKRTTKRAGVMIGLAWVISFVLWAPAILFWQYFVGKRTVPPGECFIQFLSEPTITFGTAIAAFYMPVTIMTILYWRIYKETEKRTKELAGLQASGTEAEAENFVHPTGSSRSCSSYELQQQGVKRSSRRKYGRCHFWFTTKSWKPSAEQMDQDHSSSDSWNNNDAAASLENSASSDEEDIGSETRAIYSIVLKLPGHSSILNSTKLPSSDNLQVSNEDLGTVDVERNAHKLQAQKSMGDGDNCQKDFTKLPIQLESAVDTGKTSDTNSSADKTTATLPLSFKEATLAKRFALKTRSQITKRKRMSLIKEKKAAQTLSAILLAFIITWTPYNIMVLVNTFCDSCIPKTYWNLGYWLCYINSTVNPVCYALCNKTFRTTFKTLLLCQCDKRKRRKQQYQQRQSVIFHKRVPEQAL

Cavia porcellus [8] = organism: Cavia porcellus; assay: In vitro functional studies in guinea pig left atrium; conditions: Cardiac atrium
[9] = pKa value was determined; assay type: physicochemical
Method in brief: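 Macroscopic pKa measured by potentiometric titration in water containing a few milliliters of methanol, with a glass electrode.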

Structure (SMILES)	Kd [1] [nM]	ED50 (Rattus norvegicus [2]) [µg/kg]	ED50 (Rattus norvegicus [3]) [µg/kg]	ED50 (Rattus norvegicus [4]) [µg/kg]	Kb (Cavia porcellus [5]) [nM]	Kd [6] [nM]	Kd [7] [nM]	Kb (Cavia porcellus [8]) [nM]	pKa [9]
CCCC[N+]1(C)C2CC(OC(=O)C(CO)c3ccccc3)CC1C1OC12.[Br-] (centres undefined)	220	52.9	385	> 3000	56.3	300	220	58.4	
C[N+]1(C)C2CC(OC(=O)C(CO)c3ccccc3)CC1C1OC12 (centres undefined)					0.17			0.38	
O=C(O[C@@H]1C[C@@H]2N[C@H](C1)[C@@H]1O[C@@H]12)[C@H](CO)c1ccccc1									7.09
CC(=N)N1C2CC(OC(=O)C(CO)c3ccccc3)CC1C1OC12.Cl (centres undefined)	6.7	3.9	4.1	1700	1.55	3.4	3.5	5.02	10.7
Cl.N=CN1C2CC(OC(=O)C(CO)c3ccccc3)CC1C1OC12 (centres undefined)	10	6.1	2.45	1300	1.68	3.6	5	6.55	9.78
Cl.N=CN1C2CCC1CC(OC(=O)C(CO)c1ccccc1)C2 (centres undefined)	1.6	3.5	3.9	> 10000	0.72	1.1	1.4	1.59	10.3
Cl.N=C(N)N1C2CC(OC(=O)C(CO)c3ccccc3)CC1C1OC12 (centres undefined)	23	18.6	18.8	> 3000	5.18	7.5	4.5	16.4	10.8
CC(=N)N1C2CCC1CC(OC(=O)C(CO)c1ccccc1)C2.Cl (centres undefined)	10	3.3	6.2	> 10000	1.61	2	3.1	3.17	10.9
Cl.N=C(N)N1C2CCC1CC(OC(=O)C(CO)c1ccccc1)C2 (centres undefined)	11	9.8	5.8	> 3000	1.92	7	2.5	3.06	11.6
C[N+]1(C)[C@@H]2CC[C@H]1C[C@@H](OC(=O)C(CO)c1ccccc1)C2 (some centres undefined) [ATROPINE METHYLBROMIDE]	2.7				0.71		2.6	1.29	
CN1[C@@H]2CC[C@H]1C[C@@H](OC(=O)C(CO)c1ccccc1)C2 (some centres undefined) [ATROPINE]		4.5	8.6	453	3.16			0.66	
CN1[C@@H]2C[C@@H](OC(=O)[C@H](CO)c3ccccc3)C[C@H]1[C@@H]1O[C@@H]12 [SCOPOLAMINE]		5.8	2.6	11	0.4			0.17	
